The data set is described as follows: Toxicity liver stage against HepG2, at 10uM. The format is cell-based. The arrangement: test concentration 10 uM, cell line HepG2-A16-CD81EGFP. The following applies: human, HepG2-A16-CD81EGFP cells; read-out: INHIBITION
An outline of the steps:
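Uninfected HepG2-A16-CD81EGFP cells, 3 × 10^3 per well, 1536-well, plated on prespotted compound at 10 μM final, parasite-free screening media added to match infected plates; puromycin 10 μM positive, DMSO 0.5% negative; run in parallel with 48 h PbLuc assay at 37 °C, 5% CO2; viability by CellTiter-Glo luminescence, normalized to controls.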
`COc1ccc(CN(C)C(=O)NCc2c(C)cc(C)[nH]c2=O)cc1`: the cytotoxicity at 10 µM was -1.13%. With `COc1c[nH]c(C(=O)N2CCN(c3cccc(Cl)c3)CC2)cc1=O`, the cytotoxicity at 10 µM was -1%.

On to `CN(C)CC1(O)CCN(C(=O)Cc2ccc(Cl)c(Cl)c2)C1` (stereo not given), for which the cytotoxicity at 10 µM was -4%. Then `c1cnc(N2CCCC3(CCN(CC4CCOC4)CC3)C2)nc1` (stereo not given), with -2.21%; and `COc1ccnc(CNc2nc(C)nc3ccsc23)c1`, with 40.5%. Regarding `CC(C)NC(=O)C1(Cc2ccccc2-c2ccccc2)CCCNC1` (stereo not given), the cytotoxicity at 10 µM amounted to 3.05%. `Cc1nc(N2CCOCC2)nc2c1CCN(C(=O)C1CC1)CC2`: the cytotoxicity at 10 µM amounted to 2.23%. Turning to `CN1CCN(Cc2cccnc2)C2(CCN(c3ncc(F)cn3)C2)C1=O` (stereo not given), the cytotoxicity at 10 µM is -6.49%. On to `c1cc(CN2CCO[C@H]3[C@H](OCC4CCCC4)CC[C@@H]32)ccn1`, for which the cytotoxicity at 10 µM came out at 13.9%.

`CC(C)N1CCCC(C(=O)N2CCN(c3cccc(C(=O)O)c3)CC2)C1` (stereo not given): the cytotoxicity at 10 µM was determined as 9.45%. For `O=C(c1ccc(F)c(Cl)c1)N1C[C@H]2CC[C@@H](C1)N(Cc1ccccc1)C2`, the cytotoxicity at 10 µM was -8.28%. Next, `O=C(C1CC1)N1CCC(c2nc(-c3ccccc3)n[nH]2)CC1`: -4.15%.

For the compound `O=C1NCCN1C1CCN(Cc2coc(-c3ccccc3)n2)CC1`, the cytotoxicity at 10 µM is -1.54%.

Regarding `O=c1c2c[nH]c(N3CCCCC3)nc-2cn1-c1ccc2c(c1)OCO2`, the cytotoxicity at 10 µM was found to be 15%. Next, `CNS(=O)(=O)CC(=O)NC(C)Cc1cccc(Cl)c1` (stereo not given): -8.15%; `COc1ccc(F)cc1C(C)NC(=O)Nc1nncs1` (stereo not given): 12.4%. Next, `CCCc1cc(CNC2CCN(c3cc(C)nc(N)n3)CC2)on1`: -6.17%. Next, `CCN1CC2(CC1=O)CN(Cc1ccco1)CCN(C(=O)N(C)C)C2` (stereo not given): -6.05%. With `CC(C)c1cncnc1N1CC[C@H](N2CCOCC2)[C@H](CCCO)C1`, the cytotoxicity at 10 µM came out at 5.86%.

As to `Cc1ccc2c(c1)C1(CCN(C(N)=O)CC1)CN2C(=O)N(C)C`, the cytotoxicity at 10 µM was -79.1%. For the compound `CC(C)Cn1cc(NCc2cscn2)cn1`, the cytotoxicity at 10 µM was 3.86%.

Take `CC(C)N(C)CC(=O)N(C)Cc1nc(C(F)(F)F)cs1`: the cytotoxicity at 10 µM was -2.96%. On to `CCN1Cc2ccccc2CC2(CCN(C(=O)N(C)C)CC2)C1=O`, for which the cytotoxicity at 10 µM was found to be 8.3%.

For `O=C(Nc1cc(F)ccc1OCC1CCCO1)c1ccccn1` (stereo not given), the cytotoxicity at 10 µM amounted to 2.57%. On to `CCn1c(CC2CCNCC2)nn(Cc2ccc(C(=O)NC)o2)c1=O`, for which the cytotoxicity at 10 µM was 9.17%. Next, `Fc1ccc(CNCc2cc(Br)c3c(c2)OCO3)cc1`: 0.658%; `COCCOCC(=O)N1CCCC(c2ncc[nH]2)C1` (stereo not given): -4.59%; `Cc1cc(N(C)C)nc(N2CCN(C(C)c3nc(C)no3)CC2)n1` (stereo not given): 2.33%. Then `CCOCC(O)CN1CCN(C(=O)Cc2cccc(Cl)c2)CC1` (stereo not given), with -7.69%; and `CNc1ccc(C)cc1C(=O)N[C@H]1C[C@H]2CN(C)CCN2C1`, with -4.57%. As to `Cc1nnc(C2CCN(C(=O)c3ccc(-n4cccc4)cc3)CC2)s1`, the cytotoxicity at 10 µM turned out to be 6.4%. Then `CCc1cc(N2CCC(NCCc3ccc(C)o3)CC2)nc(C)n1`, with -0.554%. For `Cc1cccc2c1ccn2CCC(=O)O`, the cytotoxicity at 10 µM is 7.47%. On to `O=c1cc(CN(Cc2ccco2)C2CC2)nc2ccc(Br)cn12`, for which the cytotoxicity at 10 µM worked out at 9.48%. Next, `CCn1ccnc1CN1CCCN(C(=O)c2ccnn2C)CC1`: -5.39%; `Cc1occc1C(=O)N1CCC2(CC1)C(c1cnn(C)c1)CC(=O)N2C` (stereo not given): 5.66%. Consider `Cc1[nH]c2ccccc2c1CCNc1ncnc2c1CCNCC2`, for which the cytotoxicity at 10 µM was -37.5%. `CC1CCN(C(=O)[C@H]2CC[C@@H]3[C@@H](CCN3Cc3nccs3)O2)CC1`: the cytotoxicity at 10 µM amounted to 4.62%. For the compound `Cc1cc(C(=O)Nc2nnn[nH]2)ccc1I`, the cytotoxicity at 10 µM was -2.08%.

For the compound `Cc1[nH]ccc1C(=O)N[C@H]1CN(CCO)C[C@@H]1C1CC1`, the cytotoxicity at 10 µM worked out at 3.07%.

`OCC1(Cc2ccc(Cl)cc2)CCN(Cc2cccnc2)CC1`: the cytotoxicity at 10 µM was -45.6%. Then `CC(C)COC1CCN(S(=O)(=O)Cc2cccc(F)c2)CC1`, with -2.11%; and `Cc1ccc(C(O)CNC(=O)NCc2nc(C)cs2)cc1` (stereo not given), with -13.3%; and `Cc1ccc(NC(=O)C2CSCN2C(=O)c2ccncc2)c(C)c1` (stereo not given), with -10.4%.

Consider `CCN(c1ccc(C(=O)Nc2c(C)nn(C(C)C)c2C)cc1)C(C)C`, for which the cytotoxicity at 10 µM is -2.92%. Next, `CNC(=O)CNC(=O)Nc1ccc(Br)c(F)c1`: 5.44%; `O=C(c1ccc(C2CCCN2C(=O)c2ccoc2)s1)N1CCOCC1` (stereo not given): -156%; `CCOC(=O)CN1C[C@@H]2OCCN(c3ncc(F)cn3)[C@@H]2C1`: 20.2%. Turning to `Cc1ccc(CNC2(Cc3cc(CO)on3)COC2)o1`, the cytotoxicity at 10 µM worked out at 0.305%. Next, `OCc1cc2ccccc2nc1NCC1CC1`: -46.2%. Next, `Cc1cc(C(=O)N2CCCCC2c2nc3cc(F)ccc3[nH]2)nn1C` (stereo not given): 4.42%; `CSc1nccc(N2C[C@@H](CN3CCCCC3)[C@@H](CO)C2)n1`: -3.59%. `CCn1ncc2c1C(COC)CN(S(=O)(=O)N(C)C)C2` (stereo not given): the cytotoxicity at 10 µM came out at 12.5%. Then `CN1CC2(CCNCC2)COc2ccccc2S1(=O)=O`, with 4.58%.

Regarding `O=C(NCC1(COc2cnccn2)C[C@@H](O)[C@@H](O)C1)C1CC1` (stereo not given in full), the cytotoxicity at 10 µM came to 7.92%.

Regarding `O=C1CO[C@H]2CN(Cc3ccccc3Br)C[C@@H]2N1`, the cytotoxicity at 10 µM was found to be 2.13%. Next, `CC1(C)CNC(=O)c2nc(C3CCN(C(=O)C4CC4)CC3)[nH]c2C1`: 2.26%; `CC(NC(=O)NCC1(O)CCC1)c1ccc(OCC2CC2)c(F)c1` (stereo not given): -4.69%; `CCN(CC)S(=O)(=O)N1CCCC(c2ccc(C(=O)O)cc2)C1` (stereo not given): -7.27%. Next, `c1ccc2oc(C3CCN(Cc4ncon4)CC3)nc2c1`: 2.56%. Then `O=C(Cc1ccc2c(c1)OCO2)N1CCN(c2cnccn2)CC1`, with -5.51%. Regarding `Cc1cc(C)n(CC2CCCN2C(=O)c2nccc3ccccc23)n1` (stereo not given), the cytotoxicity at 10 µM was -7.49%. As to `CCN(CC)c1ncc2c(c1C(=O)O)CCN(C1CCOC1)C2` (stereo not given), the cytotoxicity at 10 µM came to 15.7%.

Consider `Cc1n[nH]c(C)c1-c1cc(-c2cccc(O)c2)nc(N)c1C#N`, for which the cytotoxicity at 10 µM came to 26.9%. As to `Cc1cc(NC(=O)c2ccc(-n3ncc(C#N)c3N)cc2)n(C)n1`, the cytotoxicity at 10 µM is -0.0414%. Take `Cc1cccc(COC[C@]23COC[C@H]2CN(c2ncccn2)C3)n1`: the cytotoxicity at 10 µM was -76.2%.

For the compound `Cc1cnn(CC2CN(c3nc4ccccc4o3)CCO2)c1` (stereo not given), the cytotoxicity at 10 µM is -16.5%. Take `CN(CC1(CO)CC1)C(=O)C1CCC(=O)N(Cc2ccc(Cl)cc2)C1` (stereo not given): the cytotoxicity at 10 µM was -5.14%. In the case of `CN1CCCCCC1C(=O)N1CCN(c2ccccc2C#N)CC1` (stereo not given), the cytotoxicity at 10 µM is -7.17%.

For the compound `CC(=O)NCCc1ccc(S(=O)(=O)Nc2cc(F)ccc2C)s1`, the cytotoxicity at 10 µM was -13.6%. Turning to `N#Cc1cccc(OCC(=O)N(Cc2ccsc2)C2CC2)c1`, the cytotoxicity at 10 µM is -50.2%.

For `CC(C)C(=O)N1CCC([C@@H]2C[C@H](C(F)F)n3ncnc3N2)CC1`, the cytotoxicity at 10 µM was 6.21%. Then `COCC(=O)N1CCC(c2cc(-c3ccc(C)cc3)n[nH]2)C1` (stereo not given), with -3.39%; and `Cc1ccc(C)c(CC(=O)Nc2cnccc2SCCCO)c1`, with 21.2%; and `COc1ccc(C2CN(c3nc(C)cc(C)n3)CCN2C(C)=O)cc1` (stereo not given), with 2.06%. Then `O=C(c1sccc1C1CC1)N1CCN(c2ncccn2)CC1`, with -6.87%; and `CCOc1ncccc1C(=O)N1CCCC(c2nncn2C)C1` (stereo not given), with -8.47%.

For the compound `O=S1(=O)NC2(CCCN(Cc3ccc(Cl)cc3)C2)COc2ccccc21` (stereo not given), the cytotoxicity at 10 µM was 15.2%. Next, `NC1(C(=O)NCCC2CN(Cc3ccco3)CCO2)CCCC1` (stereo not given): -1.03%. Next, `Fc1ccc(CN2CCC3(CCN(Cc4nccs4)CC3)C2)cc1`: 5.04%. Next, `CC(C)(O)CCc1cccc(C(=O)N2Cc3cnn(CCO)c3C2)c1`: 4.62%. Turning to `O=C(O)CCC(=O)N1CCN(CC2CC2)c2ncccc2C1`, the cytotoxicity at 10 µM is -101%. As for `Cc1ccc(CN2CCc3ncnc(C4CCOC4)c3CC2)s1` (stereo not given), the cytotoxicity at 10 µM was -0.827%. Turning to `N#Cc1cc(S(N)(=O)=O)ccc1NC1CCc2ccc(F)cc21` (stereo not given), the cytotoxicity at 10 µM was found to be 8.08%.

Regarding `Cc1nccn1-c1nccnc1C1CCCN(C2CCCC2)C1` (stereo not given), the cytotoxicity at 10 µM was -0.55%. Next, `O=C(C1CCC1)N1C[C@@H](c2ccsc2)[C@@H]2CN(C3CCCCC3)CC[C@@H]21`: 1.32%; `Cc1cc(C(=O)NC(C)c2nnn[nH]2)c2cccc(C)c2n1` (stereo not given): -16.4%; `COCCN(Cc1ccco1)Cc1nc(-c2ccc(C)c(F)c2)no1`: 3.68%.

`O=C(NCC(F)(F)F)C1CCC(=O)N(C2CCCC2)C1` (stereo not given): the cytotoxicity at 10 µM is -8.77%. Next, `O=C(CC1[C@H]2CN(C(=O)Cc3ccccn3)C[C@@H]12)Nc1cccnc1` (stereo not given in full): 10.1%; `Cn1cccc1C(=O)N1CCC(O)(CN2CCc3ccccc3C2)C1` (stereo not given): 3.77%. Then `CC(=O)NC[C@H]1OC[C@@H](NC2CCC(F)(F)CC2)[C@@H]1O`, with -8.57%; and `CCCc1noc2ncc(C(=O)N3CCCC3c3cnn(C)c3)cc12` (stereo not given), with -11.9%; and `Cc1ccc(O[C@@H]2C[C@H]3CN(c4ncc(F)cn4)CCN3C2)cc1`, with 35.3%. Then `OC(CN1CCN(Cc2cc(F)cc(F)c2)CC1)C1CC1` (stereo not given), with 11.5%.
